# Experiments:
# OVCAR-8 = test: Cytotoxicity against human OVCAR8 cells assessed as cellular growth at 10 uM; format: functional
# Method in brief: (§1)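 Single-dose screen run by the NCI across its 60-human-tumour-cell-line panel; growth recorded for each cell line.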
# SK-OV-3 = test: Cytotoxicity against human SKOV3 cells assessed as cellular growth at 10 uM; format: functional
# ACHN = test: Cytotoxicity against human ACHN cells assessed as cellular growth at 10 uM; format: functional; method in brief: as §1
# CAKI-1 = test: Cytotoxicity against human Caki1 cells assessed as cellular growth at 10 uM; format: functional; method in brief: as §1
# RXF 393 = test: Cytotoxicity against human RXF393 cells assessed as cellular growth at 10 uM; format: functional; method in brief: as §1
# MCF7 = test: Cytotoxicity against human MCF7 cells assessed as cellular growth at 10 uM; format: functional; method in brief: as §1
# MDA-MB-468 = test: Cytotoxicity against human MDA-MB-468 cells assessed as cellular growth at 10 uM; format: functional; method in brief: as §1
# EKVX = test: Cytotoxicity against human EKVX cells assessed as cellular growth at 10 uM; format: functional; method in brief: as §1
# NCI-H226 = test: Cytotoxicity against human NCI-H226 cells assessed as cellular growth at 10 uM; format: functional; method in brief: as §1
# NCI-H522 = test: Cytotoxicity against human NCI-H522 cells assessed as cellular growth at 10 uM; format: functional; method in brief: as §1
# SF-268 = test: Cytotoxicity against human SF268 cells assessed as cellular growth at 10 uM; format: functional; method in brief: as §1
# SNB-19 = test: Cytotoxicity against human SNB19 cells assessed as cellular growth at 10 uM; format: functional
# LOX IMVI = test: Cytotoxicity against human LOXIMVI cells assessed as cellular growth at 10 uM; format: functional; method in brief: as §1
# MDA-MB-435 = test: Cytotoxicity against human MDA-MB-435 cells assessed as cellular growth at 10 uM; format: functional; method in brief: as §1
# [1] = molecular target: Telomerase reverse transcriptase (Homo sapiens) (UniProt O14746); test: Residual activity of human TERT in H1299 cells at 10 uM after 24 hrs by SEAP reporter gene assay
# Telomerase reverse transcriptase (Homo sapiens), sequence (O14746 whole entry): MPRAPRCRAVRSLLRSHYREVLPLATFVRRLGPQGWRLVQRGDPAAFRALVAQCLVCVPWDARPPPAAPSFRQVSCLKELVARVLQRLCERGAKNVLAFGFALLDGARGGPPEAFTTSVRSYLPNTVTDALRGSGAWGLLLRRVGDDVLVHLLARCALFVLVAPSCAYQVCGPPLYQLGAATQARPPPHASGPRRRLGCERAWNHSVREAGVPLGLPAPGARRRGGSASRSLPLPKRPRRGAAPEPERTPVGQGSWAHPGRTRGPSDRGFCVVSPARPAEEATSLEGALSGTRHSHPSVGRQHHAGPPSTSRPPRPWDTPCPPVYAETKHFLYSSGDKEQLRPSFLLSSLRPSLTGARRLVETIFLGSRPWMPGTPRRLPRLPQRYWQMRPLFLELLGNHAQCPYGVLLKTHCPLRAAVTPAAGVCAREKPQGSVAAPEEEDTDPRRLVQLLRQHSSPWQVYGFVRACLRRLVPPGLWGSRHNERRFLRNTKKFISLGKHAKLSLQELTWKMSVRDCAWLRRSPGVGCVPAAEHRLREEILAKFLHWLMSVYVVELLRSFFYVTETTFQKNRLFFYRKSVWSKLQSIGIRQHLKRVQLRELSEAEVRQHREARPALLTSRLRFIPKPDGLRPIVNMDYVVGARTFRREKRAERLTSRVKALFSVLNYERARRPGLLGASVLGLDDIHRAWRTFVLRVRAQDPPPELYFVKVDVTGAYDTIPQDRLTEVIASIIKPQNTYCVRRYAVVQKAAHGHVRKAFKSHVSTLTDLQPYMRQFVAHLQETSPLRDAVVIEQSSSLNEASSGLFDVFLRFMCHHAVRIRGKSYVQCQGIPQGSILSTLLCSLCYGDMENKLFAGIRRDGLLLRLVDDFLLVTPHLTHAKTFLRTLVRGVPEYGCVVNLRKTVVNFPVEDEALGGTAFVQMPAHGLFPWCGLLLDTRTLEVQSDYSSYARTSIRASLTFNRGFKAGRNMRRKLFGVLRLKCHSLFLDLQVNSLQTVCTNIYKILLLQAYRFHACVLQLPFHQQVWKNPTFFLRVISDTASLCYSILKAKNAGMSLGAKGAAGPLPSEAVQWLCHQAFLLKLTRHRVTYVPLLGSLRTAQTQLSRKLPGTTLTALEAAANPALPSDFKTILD
# [2] = molecular target: Telomerase reverse transcriptase (Homo sapiens) (UniProt O14746); test: Residual activity of human TERT in H1299 cells at 100 uM after 24 hrs by SEAP reporter gene assay
SMILES,Activity (OVCAR-8) [%],Activity (SK-OV-3) [%],Activity (ACHN) [%],Activity (CAKI-1) [%],Activity (RXF 393) [%],Activity (MCF7) [%],Activity (MDA-MB-468) [%],Activity (EKVX) [%],Activity (NCI-H226) [%],Activity (NCI-H522) [%],Activity (SF-268) [%],Activity (SNB-19) [%],Activity (LOX IMVI) [%],Activity (MDA-MB-435) [%],residual activity [1] [%],residual activity [2] [%]
Cc1ccc(C(=O)Nc2c(NC(=O)CN3CCCC3)ccc3c2C(=O)c2ccccc2C3=O)cc1,65.02,82.13,82.23,55.64,63.8,70.79,69.27,65.93,90.22,103.02,86.17,108.22,80.62,79.14,59,3
Cc1ccc(C(=O)Nc2ccc3c(c2NC(=O)c2ccc(C)cc2)C(=O)c2ccccc2C3=O)cc1,85.43,109.62,112.43,94.89,88.25,71.71,104.17,–,91.14,72.05,98.91,103.91,84.41,–,97,30
